# In ChEMBL document CHEMBL1208682, “New quinoline derivatives: synthesis and investigation of antibacterial and antituberculosis properties” (2010):
# Assays:
# Type in all cases: functional
# Klebsiella pneumoniae = assay: Antibacterial activity against recultured Klebsiella pneumoniae after 3 to 4 days by serial plate dilution method; settings: for MIC: Klebsiella pneumoniae
# Escherichia coli = assay: Antibacterial activity against Escherichia coli ATCC 25922 after 3 to 4 days by serial plate dilution method; settings: for MIC: Escherichia coli, ATCC 25922
# Pseudomonas aeruginosa = assay: Antibacterial activity against Pseudomonas aeruginosa ATCC 27853 after 3 to 4 days by serial plate dilution method; settings: for MIC: Pseudomonas aeruginosa, ATCC 27853
# Staphylococcus aureus = assay: Antibacterial activity against Staphylococcus aureus ATCC 25923 after 3 to 4 days by serial plate dilution method; settings: for MIC: Staphylococcus aureus, ATCC 25923
# [1] = test system: Mycobacterium tuberculosis; assay: Antituberculosis activity against Mycobacterium tuberculosis H37Rv ATCC 27294 after 7 days using resazurin dye by broth microdilution assay; settings: H37Rv ATCC 27294, 168 h
# Outline: (§1)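 M. tuberculosis H37Rv grown in Middlebrook 7H9 with 10% OADC and 0.5% glycerol, adjusted to McFarland 1.0. Compounds were dissolved in DMF as stocks and tested at final levels of 1.56, 3.12, 6.25, 12.5, 25 and 50 in 96-well REMA. Controls were DMF-only, growth, rifampicin and isoniazid. After 7 days at 37 °C, 0.01% resazurin was added for 24 h and the colour change read.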
# [2] = test system: Mycobacterium tuberculosis; assay: Antituberculosis activity against Mycobacterium tuberculosis at MIC concentration after 7 days using resazurin dye by broth microdilution assay; outline: as §1
Structure (SMILES),diameter of the inhibition zone (DIZ) (Klebsiella pneumoniae),MIC (Klebsiella pneumoniae),diameter of the inhibition zone (DIZ) (Escherichia coli),MIC (Escherichia coli),diameter of the inhibition zone (DIZ) (Pseudomonas aeruginosa),MIC (Pseudomonas aeruginosa),diameter of the inhibition zone (DIZ) (Staphylococcus aureus),MIC (Staphylococcus aureus),MIC [1],inhibition (INH) [2]
Oc1cc(F)ccc1/C=N/Nc1cc(C(F)(F)F)nc2c(C(F)(F)F)cccc12,13 mm,12.5 µg/mL,22 mm,6.25 µg/mL,12 mm,12.5 µg/mL,13 mm,12.5 µg/mL,> 50 µM,
FC(F)C(F)(F)Oc1cccc(/C=N/Nc2cc(C(F)(F)F)nc3c(C(F)(F)F)cccc23)c1,18 mm,6.25 µg/mL,21 mm,6.25 µg/mL,26 mm,6.25 µg/mL,22 mm,6.25 µg/mL,12.5 µM,<90%
COc1ccc(/C=N/Nc2cc(C(F)(F)F)nc3c(C(F)(F)F)cccc23)cc1O,12 mm,12.5 µg/mL,13 mm,12.5 µg/mL,15 mm,12.5 µg/mL,14 mm,12.5 µg/mL,12.5 µM,<90%
COc1ccc(/C=N/Nc2cc(C(F)(F)F)nc3c(C(F)(F)F)cccc23)c(F)c1,22 mm,6.25 µg/mL,25 mm,6.25 µg/mL,24 mm,6.25 µg/mL,23 mm,6.25 µg/mL,6.25 µM,95%
FC(F)(F)c1cc(N/N=C/c2cccs2)c2cccc(C(F)(F)F)c2n1,<10 mm,50 µg/mL,<10 mm,50 µg/mL,<10 mm,50 µg/mL,<10 mm,50 µg/mL,> 50 µM,
FC(F)(F)c1cc(N/N=C/c2cccnc2)c2cccc(C(F)(F)F)c2n1,20 mm,6.25 µg/mL,24 mm,6.25 µg/mL,25 mm,6.25 µg/mL,22 mm,6.25 µg/mL,12.5 µM,<90%
FC(F)(F)c1cc(N/N=C/C2CCCCC2)c2cccc(C(F)(F)F)c2n1,19 mm,6.25 µg/mL,25 mm,6.25 µg/mL,23 mm,6.25 µg/mL,24 mm,6.25 µg/mL,6.25 µM,95%
FC(F)(F)Oc1cccc(/C=N/Nc2cc(C(F)(F)F)nc3c(C(F)(F)F)cccc23)c1,20 mm,6.25 µg/mL,24 mm,6.25 µg/mL,26 mm,6.25 µg/mL,21 mm,6.25 µg/mL,12.5 µM,<90%
CCCCCCC/C=N/Nc1cc(C(F)(F)F)nc2c(C(F)(F)F)cccc12,12 mm,12.5 µg/mL,24 mm,6.25 µg/mL,14 mm,12.5 µg/mL,12 mm,12.5 µg/mL,6.25 µM,95%
FC(F)(F)c1cc(N/N=C/c2cocc2Br)c2cccc(C(F)(F)F)c2n1,<10 mm,50 µg/mL,<10 mm,50 µg/mL,<10 mm,50 µg/mL,<10 mm,50 µg/mL,> 50 µM,
FC(F)(F)c1cc(N/N=C/c2c[nH]cn2)c2cccc(C(F)(F)F)c2n1,18 mm,6.25 µg/mL,25 mm,6.25 µg/mL,23 mm,6.25 µg/mL,24 mm,6.25 µg/mL,3.12 µM,99%
Cn1cc(Cl)c(/C=N/Nc2cc(C(F)(F)F)nc3c(C(F)(F)F)cccc23)n1,18 mm,6.25 µg/mL,24 mm,6.25 µg/mL,28 mm,6.25 µg/mL,22 mm,6.25 µg/mL,6.25 µM,95%
FC(F)(F)c1cc(N/N=C/c2ccc3c(c2)CCO3)c2cccc(C(F)(F)F)c2n1,12 mm,12.5 µg/mL,21 mm,6.25 µg/mL,15 mm,12.5 µg/mL,14 mm,12.5 µg/mL,25 µM,
CC(=O)OCc1ccc(/C=N/Nc2cc(C(F)(F)F)nc3c(C(F)(F)F)cccc23)o1,11 mm,12.5 µg/mL,20 mm,6.25 µg/mL,14 mm,12.5 µg/mL,10 mm,12.5 µg/mL,> 50 µM,
COc1ccc2[nH]cc(/C=N/Nc3cc(C(F)(F)F)nc4c(C(F)(F)F)cccc34)c2c1,20 mm,6.25 µg/mL,23 mm,6.25 µg/mL,25 mm,6.25 µg/mL,22 mm,6.25 µg/mL,25 µM,
N#Cc1cccc(NC(=O)NNc2cc(C(F)(F)F)nc3c(C(F)(F)F)cccc23)c1,<10 mm,50 µg/mL,<10 mm,50 µg/mL,<10 mm,50 µg/mL,<10 mm,50 µg/mL,25 µM,
CCCCCNC(=O)NNc1cc(C(F)(F)F)nc2c(C(F)(F)F)cccc12,<10 mm,50 µg/mL,10 mm,12.5 µg/mL,14 mm,12.5 µg/mL,10 mm,12.5 µg/mL,25 µM,
Fc1ccccc1NC(=S)NNc1cc(C(F)(F)F)nc2c(C(F)(F)F)cccc12,<10 mm,50 µg/mL,<10 mm,50 µg/mL,<10 mm,50 µg/mL,<10 mm,50 µg/mL,> 50 µM,
COCCNC(=S)NNc1cc(C(F)(F)F)nc2c(C(F)(F)F)cccc12,<10 mm,50 µg/mL,10 mm,12.5 µg/mL,12 mm,12.5 µg/mL,11 mm,12.5 µg/mL,25 µM,
CC1=NN(c2cc(C(F)(F)F)nc3c(C(F)(F)F)cccc23)C(=O)C1,20 mm,6.25 µg/mL,22 mm,6.25 µg/mL,25 mm,6.25 µg/mL,24 mm,6.25 µg/mL,,
O=C1CC(CCc2ccc3c(c2)OCO3)=NN1c1cc(C(F)(F)F)nc2c(C(F)(F)F)cccc12,22 mm,6.25 µg/mL,21 mm,6.25 µg/mL,24 mm,6.25 µg/mL,22 mm,6.25 µg/mL,,
O=C1CC(c2ccccc2)=NN1c1cc(C(F)(F)F)nc2c(C(F)(F)F)cccc12,10 mm,12.5 µg/mL,10 mm,12.5 µg/mL,12 mm,12.5 µg/mL,18 mm,6.25 µg/mL,,
O=C1CC(c2ccncc2)=NN1c1cc(C(F)(F)F)nc2c(C(F)(F)F)cccc12,10 mm,12.5 µg/mL,10 mm,12.5 µg/mL,12 mm,12.5 µg/mL,20 mm,6.25 µg/mL,,
O=C(O)c1cn(C2CC2)c2cc(N3CCNCC3)c(F)cc2c1=O [CIPROFLOXACIN],24 mm,3.12 µg/mL,28 mm,,31 mm,,26 mm,,,
NNC(=O)c1ccncc1 [ISONIAZID],,,,,,,,,1.5 µM,95%
CO[C@H]1/C=C/O[C@@]2(C)Oc3c(C)c(O)c4c(O)c(c(/C=N/N5CCN(C)CC5)c(O)c4c3C2=O)NC(=O)/C(C)=C\C=C\[C@H](C)[C@H](O)[C@@H](C)[C@@H](O)[C@@H](C)[C@H](OC(C)=O)[C@@H]1C [RIFAMPIN],,,,,,,,,0.5 µM,99%
